# Screening data deposited in PubChem by The Scripps Research Institute Molecular Screening Center.
# Hits are enriched below; roughly 3.2% of the tested compounds scored in any of these assays.
# TRPN1 ag: activates the zebrafish TRPN1 channel | 0.18% of 220,000 active | HEK293 zebrafish TRPN1-YFP, Fluo-8 calcium fluorescence; 100% = response to 87 µM carbachol | activation, % at 3 µM | AID 1424;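 active means activation above its plate's cutoff, the mean activation of test wells on that plate plus 3 SD, cut at about 19% in these data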;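 further: 0% = DMSO alone and 100% = 87 µM carbachol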
#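 Material: zebrafish TRPN1-YFP in HEK293 cells; Doses: single test compound dose, 3 µM nominal, 0.3% DMSO; Timing: dye loading 1 h at 37 °C, then 30 min room temperature; Technique: intracellular calcium fluorescence with Fluo-8; Benchmarks: high carbachol 87 µM, low DMSO alone.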
# OX1R antag-1: human HCRTR1 antagonism; CHO/OX1R cells, Fluo-8 calcium fluorescence, orexin A; AID 434989; 0.43% of 330,000 active; O43613; inhibition, % at 5 µM;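 active means inhibition above its plate's threshold, mean inhibition of all tested compounds on the plate plus 3 SD, cut at about 37% in these data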;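 further: 0% = orexin A challenge wells and 100% = SB-334867-A antagonist wells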
# CHO parental Ca: counter-screen: ATP calcium response change in parental CHO cells; parental CHO-K1, ATP-induced calcium, Fluo-8 fluorescence; inhibition, % at 5.6 µM; 0.63% of 330,000 active;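 active means inhibition above that plate's mean sample inhibition plus 3 SD, cut at about 26% in these data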;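 further: 0% = ATP-challenged DMSO wells and 100% = DMSO wells without ATP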
#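 Assay system – parental CHO cells · Reagent – ATP stimulus · Detection – intracellular calcium via Fluo-8 no-wash fluorescent dye · Evaluation – percent inhibition of ATP-evoked calcium rise, normalized to controls · Controls – ATP wells versus no-ATP DMSO wells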
# GPR7 antag: human neuropeptides B/W receptor 1 antagonism | P48145 | inhibition, % at 4.4 µM | GPR7-expressing cells, fluorescence antagonist assay | 1.1% of 290,000 active; in the data active means inhibition above about 16%, passing the limit was not always enough;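 further: cells stimulated with the agonist NPW; 0% = agonist with vehicle and 100% = vehicle without agonist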
# Target sequence (P48145 whole entry, looked up): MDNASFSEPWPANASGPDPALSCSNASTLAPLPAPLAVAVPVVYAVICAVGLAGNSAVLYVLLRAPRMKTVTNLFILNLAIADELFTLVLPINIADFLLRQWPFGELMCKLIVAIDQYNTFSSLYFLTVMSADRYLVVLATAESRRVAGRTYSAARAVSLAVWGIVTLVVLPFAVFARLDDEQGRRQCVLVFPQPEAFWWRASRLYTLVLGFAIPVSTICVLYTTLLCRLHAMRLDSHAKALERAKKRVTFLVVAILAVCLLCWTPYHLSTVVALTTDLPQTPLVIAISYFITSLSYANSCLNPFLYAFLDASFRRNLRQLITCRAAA
# OX1R antag-2: antagonists of human orexin 1 receptor (OX1R) | OX1R-expressing cells, FRET antagonist read-out | 1.8% of 330,000 active | O43613 | AID 485270 | inhibition, % at 6.6 µM; in the data active means inhibition mostly above about 38%, no sharp cut-off; inactive means mostly below about 40%;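 further: 0% = agonist challenge alone and 100% = reference antagonist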
# TRPML3 ag: agonists of human TRPML3 channel; 0.29% of 220,000 active; AID 1448; activation, % at 3 µM; HEK293 TRPML3-YFP, Fluo-8 calcium fluorescence; 100% = the carbachol control signal; Q8TDD5;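 active means activation above its plate's cutoff, the mean activation of the plate's test wells plus 3 SD, cut at about 12% in these data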;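 further: 0% = DMSO only wells and 100% = carbachol wells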
#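 Test system: TRPML3-YFP stable HEK293 cells. Doses: single point at 3 µM. Incubation: dye loading 1 h 37 °C then 30 min ambient, 125 s read. Signal: Fluo-8 calcium dye fluorescence, ex 470-495, em 515-575 nm. Measure: percent activation from peak-to-basal fluorescence ratio, scaled between DMSO and carbachol.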
# * marks the source's active call; other numbers are inactive results; nt = no result given.
SMILES,TRPN1 ag,OX1R antag-1,CHO parental Ca,GPR7 antag,OX1R antag-2,TRPML3 ag
Fc1ccc(-c2csc3[n+]2CCS3)cc1,-0.9,-24.1,-33.3,4.3,19.7,-0.6
CCOC(=O)CC(=O)CSc1nc(N)c(C#N)c(-c2ccc(Cl)cc2)c1C#N,3.3,1.6,8.6,-1.0,14.5,1.2
COc1cc(CNc2ccc3[nH]c(=O)[nH]c3c2)ccc1OCC(=O)NC(C)(C)C,1.3,-14.7,98.8*,-7.3,27.9,0.7
COc1ccc(/C=C2/SC(=O)N(NS(=O)(=O)c3ccccc3)C2=S)cc1OC,-0.9,-4.6,-16.8,-5.2,42.8*,1.1
CCOC(=O)C1CCN(C(=O)C2CCN(S(=O)(=O)c3cccc4nsnc34)CC2)CC1,nt,-13.1,-9.0,-2.3,36.9,nt
COc1cc(/C=C2\CCCc3c2nc2ccccc2c3C(=O)O)cc(OC)c1O,1.2,-13.1,-5.0,-3.1,10.0,-0.1
CC(=O)N(C1=C(O)c2ccccc2C(=O)C1=O)C1CCCCC1,-0.2,-6.4,-9.6,-5.5,35.8*,0.5
Brc1ccccc1OCCN1CCCC1,nt,-7.5,-8.3,nt,1.3,nt
N=c1c(C(=O)NC2CCCC2)cc2c(=O)n3ccccc3nc2n1C1CCCC1,-0.6,-6.9,-1.2,-6.2,32.4,0.3
Cc1ccccc1NC(=O)CSc1nnc2ccc(-c3cccnc3)nn12,nt,-19.5,-7.4,nt,53.5*,nt
C[n+]1c2n(c3ccccc31)N=C(c1ccc(Cl)cc1)CS2,0.4,-28.9,-21.3,-18.4,21.0,0.1
CC(NC(=O)c1cc2c(=O)n3ccccc3nc2n(CC2CCCO2)c1=N)c1ccccc1 (centres undefined),nt,-19.0,-9.2,-0.4,36.9*,nt
CCN(CCn1cccn1)Cc1nc(Cc2cccc(F)c2)no1,0.9,-17.9,-5.6,-14.6,6.3,0.5
CCN(C(=O)COC(=O)c1cccnc1SC)C1CCS(=O)(=O)C1 (centres undefined),0.0,-30.6,-2.5,-1.1,11.4,0.3
Cc1ccc([C@H]2C(C(=O)O)=CC[C@@H](c3ccc(Cl)c(Cl)c3)N2S(=O)(=O)c2ccc(C)cc2)cc1,nt,8.8,-15.5,nt,17.2,nt
CC1=C(C(=O)Nc2cccc(C(=O)NC(C)c3ccccc3)c2)SCCO1 (centres undefined),nt,-15.0,-9.7,-2.8,19.8,nt
Cc1ccc(C)c(S(=O)(=O)N2CCN(C(=O)Cn3cnc4c3c(=O)n(C)c(=O)n4C)CC2)c1,nt,-20.1,-15.1,-14.2,25.9,nt
COC(=O)Cn1cc(C(=O)OC)c2ccccc21,0.3,-10.3,-11.4,20.6*,19.0,-0.2
CCOC(=O)c1nc(C)sc1-c1ccnn1S(=O)(=O)c1ccc(C)cc1,-1.8,-35.5,-23.4,-6.2,8.6,-0.1
Cn1cccc1/C=C1\SC(=Nc2ccc(O)cc2)NC1=O,-1.2,-12.9,-22.5,20.8*,15.4,0.2
O=C(NCc1ccco1)c1ccc([N+](=O)[O-])o1,-0.6,-7.7,18.3,-6.7,71.4*,0.4
COc1ccc(CCNC(=O)Nc2cccc([N+](=O)[O-])c2)cc1,5.1,18.2,19.2,10.4,24.0,4.0
Cc1cc(=O)oc2c(CN3CC(C)OC(C)C3)c(O)c(Cl)cc12 (centres undefined),-0.4,-40.4,-11.8,-8.6,18.0,0.5
Cc1cccc(N(CC(=O)NCCSCc2ccco2)S(=O)(=O)c2ccccc2)c1,-0.6,32.1,-11.0,-1.5,58.5,-0.6
Cc1ccc(C)c(S(=O)(=O)N2CCCC2CNC(=O)C(=O)NCCc2ccco2)c1 (centres undefined),nt,11.4,-14.6,nt,58.0*,nt
SMILES,TRPN1 ag,OX1R antag-1,CHO parental Ca,GPR7 antag,OX1R antag-2,TRPML3 ag
COc1ccc(-n2nc3c(N)n[nH]c3cc2=O)cc1,0.6,-7.2,-8.7,-5.7,53.6*,0.1
C=CCc1cccc(/C=N/NC(=O)c2ccccc2OC)c1O,-1.4,-25.8,-12.8,18.9*,25.6,-0.5
CCNc1ccc2noc3c2c1C(=O)c1ccccc1-3,1.7,103.1*,42.2*,-3.5,122.9*,3.1
CCn1c2ccccc2c2nnc(SCCCn3c(=O)[nH]c4ccccc43)nc21,1.4,-29.5,-34.2,-1.6,35.5*,2.0
CC(OC(=O)c1ccc([N+](=O)[O-])s1)C(=O)Nc1ncc(Cl)cc1Cl (centres undefined),0.1,-19.4,-3.2,-4.2,33.6,0.6
CCc1nc2ccc(C(=O)Nc3ccc4c(c3)OCO4)cc2nc1CC,-0.6,-22.9,-9.4,14.5,35.1*,-0.9
CCn1cc(SCC(=O)N2CCc3ccccc32)c2ccccc21,-0.7,-24.8,32.2*,-11.4,36.1*,0.6
CC(C)CNC(=S)N1CCN(c2nc3ccccc3s2)CC1,10.4,11.2,71.7*,-5.6,13.7,3.8
